# Source: PubChem BioAssay
# A selection: hits, their analogues and other compounds. The true share with any hit is near 2.4%.
# ERAP1 HTS inh: human ERAP1 aminopeptidase inhibitors, primary screen, biochemical, single point, plate reader; hit rate 0.15% among 340,000; inhibition, % at 10.7 µM; Endoplasmic reticulum aminopeptidase 1 (Homo sapiens), Q9NZ08; recombinant ERAP1, Leu-AMC fluorescence, 60 min; AID 652197, 2013;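 active = mean replicate inhibition of at least 30%, or all replicates individually reaching that 30% level; inactive = mean below 30% and not every replicate reaching it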;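 also: 0% = neutral control wells and 100% = L-leucinethiol positive control wells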
# CASP6 VEID inh: human caspase-6 inhibitors, primary screen, biochemical, VEID-R110 fluorescence, single point, set 2; P55212; purified caspase-6, Z-VEID-R110 cleavage fluorescence; inhibition, % at 12.5 µM; hit rate 0.53% among 350,000; AID 686996, 2013;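 active = mean inhibition across replicates at least about 35%, with every replicate also reaching that limit, limit read from the data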;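 also: 0% = median of neutral control wells and 100% = no fluorescence left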
# Target sequence (P55212 24-179 limits assumed): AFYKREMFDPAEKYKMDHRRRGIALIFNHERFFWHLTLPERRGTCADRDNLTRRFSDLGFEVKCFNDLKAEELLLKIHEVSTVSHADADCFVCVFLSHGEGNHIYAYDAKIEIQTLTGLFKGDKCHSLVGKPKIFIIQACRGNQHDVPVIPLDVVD
# Target sequence (P55212 194-293 limits assumed): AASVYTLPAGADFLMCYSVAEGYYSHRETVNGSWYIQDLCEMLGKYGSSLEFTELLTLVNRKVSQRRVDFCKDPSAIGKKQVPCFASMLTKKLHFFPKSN
# Ecoli rRNA inh: reduced GFP signal of wild-type E. coli, primary screen, bacterial rRNA inhibitor project, GFP/RFP fluorescence, OD600, single point. E. coli WT GFP vs humanized-ribosome RFP mutants, 24 h; hits give low values; DMSO median 0, no signal -100. GFP signal change (wild-type ribosome), % (no concentration beside the values). hit rate 1.6% among 350,000. AID 720706, 2013;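 active = significant combined selectivity score with lowered wild-type GFP, culture density cut under 30%, mutant RFP and density less affected; inactive = any of these conditions unmet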
# PGC1a acetyl inh: inhibitors of PGC1a acetylation signal, primary screen, cell-based, U2OS, AlphaScreen, inhibitor mode | AlphaScreen anti-acetyl-lysine; with virally co-expressed GCN5 acetyltransferase | inhibition, % at 15.6 µM | hit rate 0.17% among 350,000;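 active = every replicate shows inhibition of at least 40%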;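 also: 0% = neutral control wells and 100% = positive control wells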
# ARNT TACC3 PPI: disruptors of ARNT/TACC3 protein interaction, primary screen, biochemical, AlphaScreen, single concentration. Transforming acidic coiled-coil-containing protein 3 (Homo sapiens), Q9Y6A5. AlphaScreen His-ARNT PAS-B/GST-TACC3 binding, luminescence; TACC3 fragment carries E629A point mutation. inhibition, % at 9.99 µM. hit rate 0.66% among 390,000;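 active = mean inhibition of replicates at least 50% and at least half of replicates each reaching 50%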;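 also: 0% = complete ARNT plus TACC3 wells and 100% = ARNT alone without TACC3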
# S100A4 MyoIIA: inhibitors of S100A4-myosin IIA peptide binding, primary screen, biochemical, fluorescence polarization, TAMRA-MyoIIA peptide. Protein S100-A4 (Homo sapiens), P26447. inhibition, % at 10.7 µM. hit rate 0.14% among 360,000. AID 652163, 2013;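 active = mean inhibition of at least 70% across replicates, with every replicate also reaching that level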
# Target sequence (P26447 whole entry, looked up): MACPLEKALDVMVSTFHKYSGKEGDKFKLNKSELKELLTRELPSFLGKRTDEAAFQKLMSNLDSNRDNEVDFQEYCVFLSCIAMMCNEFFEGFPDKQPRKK
#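 Assay system: human S100A4 monomer with TAMRA-labelled myosin IIA peptide / Buffer or medium: Calcium-containing HEPES buffer, pH 7.2 / Reagent: TAMRA-labelled myosin IIA heavy-chain peptide probe, 5 nM / Compound: one dose per compound / Timing: polarization read 5 min after assay mix addition, stable 5–60 min / Benchmarks: neutral control DMSO, positive control TFP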
# The depositor's hits bear a star; x = no result shown.
SMILES,ERAP1 HTS inh,CASP6 VEID inh,Ecoli rRNA inh,PGC1a acetyl inh,ARNT TACC3 PPI,S100A4 MyoIIA
CC(=O)/C(C#N)=C1\NC(=O)C(Cc2ccccc2C)S1 (stereo unspecified),x,5,-30*,7,x,29
CNC(=O)C1=C[C@@H](c2ccc(OC)cc2)C[C@@H](OCCCCO)O1,-5,0,x,x,0,-57
C[C@H](CO)N1C[C@H](C)[C@H](CN(C)C)Oc2ccc(NS(=O)(=O)c3ccccc3)cc2CC1=O,1,-1,2,0,x,95*
Cc1[nH]n(-c2ccc(Br)cc2)c(=O)c1/C=N/NC(=O)c1ccccc1,1,-2,-7,x,27,-4
Cn1c2ccccc2c2ccc3c(c21)C(=O)C=CC3=O,2,1,-25*,-2,5,-3
CO[C@H](CN(C)S(=O)(=O)c1ccc(F)cc1)[C@H](C)CN([C@H](C)CO)S(=O)(=O)c1cccc(Cl)c1,0,0,-2,-27,x,4
O=C(O)c1ccc(/C=N/Nc2cccc(C(F)(F)F)c2)cc1,-14,0,-41*,-5,2,-10
O=[N+]([O-])c1cc2ccccc2c(O)c1O,1,41*,x,x,x,11
CCOc1cc(/C=C2/C(=O)N(c3ccccc3)N=C2C)ccc1OC(=O)c1ccco1,x,x,x,1,8,x
O=S(=O)(c1ccccc1)N1CCCCN2[C@@H](CO)[C@H](c3ccc(-c4ccccc4)cc3)[C@@H]2C1,2,0,1,-5,-7,0
c1coc(Cn2c(SCc3nc4ccccc4[nH]3)nnc2-c2cnccn2)c1,x,x,x,5,23,x
CN(C)c1ccc(C=C2SC(=S)NC2=O)cc1,-2,-1,6,51*,-7,4
Cc1ccc(C(=O)Nc2ncc([N+](=O)[O-])s2)cc1,-2,11,-52*,-23,-5,-9
CCn1c(NCCO)nc2c(c1=O)C(C)(CC)Cc1ccccc1-2 (stereo unspecified),-4,4,-28*,x,-7,-4
CC1(C(=O)NNC(=O)c2ccc(=O)oc2)CC1Br (stereo unspecified),4,42*,12,0,x,-8
C[C@@H]1CN([C@H](C)CO)C(=O)c2cc(NC(=O)C3CCCCC3)ccc2O[C@@H]1CN(C)S(C)(=O)=O,3,-1,5,x,-4,-14
CN(C)CC/C=C1/c2ccccc2COc2ccc(CC(=O)O)cc21,-8,1,4,-1,30,166*
C[C@@H]1CN([C@H](C)CO)C(=O)c2cc(N(C)C)ccc2O[C@@H](C)CCCCO[C@@H]1CN(C)C(=O)Nc1cccc2ccccc12,-2,-1,0,5,12,4
CCNC(=O)CC1C(=O)N(c2ccc(F)cc2)C(=S)N1CCc1ccncc1 (stereo unspecified),5,3,13,5,-7,0
Cc1cc(C)n(CC(O)COc2ccccc2)n1 (stereo unspecified),x,x,x,-16,6,x
CC(C)(C)c1ccc(-c2cn(-c3ccc(Br)cc3)c3[n+]2CCCS3)cc1,12,-3,-50*,x,0,2
COc1ccc(S(=O)(=O)NNC(=O)Cc2csc(C)n2)cc1[N+](=O)[O-],-1,56*,-2,0,13,-1
COc1cccc(C(=O)Nc2ccc3c(c2)OC[C@@H](C)N(C)C[C@@H](C)[C@H](OC)CN(C)C3=O)c1,1,2,2,-1,-10,5
CNC[C@H]1Oc2c(NC(=O)NC(C)C)cccc2C(=O)N(C)C[C@@H]1C,x,x,-1,x,x,x
COC(=O)c1c(-c2ccc(F)cc2)csc1NC(=O)C1CCCO1 (stereo unspecified),1,-2,-34,x,-2,-2
SMILES,ERAP1 HTS inh,CASP6 VEID inh,Ecoli rRNA inh,PGC1a acetyl inh,ARNT TACC3 PPI,S100A4 MyoIIA
Cc1noc(C)c1NC(=O)N(C)C[C@H]1Oc2ccc(NC(=O)Cc3ccccc3)cc2CC(=O)N([C@@H](C)CO)C[C@H]1C,x,x,2,-1,2,x
O=C(Nc1ccc(N2CCN(C(=O)c3ccccc3)CC2)c(Cl)c1)c1ccc(Br)o1,2,-5,-23*,0,-6,-12
O=C(NCCc1ccccc1)C(=O)c1c[nH]c2ccccc12,-2,1,-8,-1,0,-12
CCc1nn2cc(C(=O)c3cc(Cl)ccc3O)cnc2c1-c1ccc(F)cc1,-2,-3,-18*,x,0,-11
COc1ccc2c3c([nH]c2c1)[C@@H](CO)N(C(=O)c1cnccn1)CC31CCN(C(=O)c2cnccn2)CC1,0,1,3,7,x,10
N#CC1C(=O)Nc2cccnc21 (stereo unspecified),4,59*,8,3,x,7
Cc1ccc(C(=O)/C=C/C(=O)c2ccc(C)cc2)cc1,11,3,-24*,-11,4,1
COc1ccc(C(=O)C2CCCN(Cc3ccc4nonc4c3)C2)c(OC)c1 (stereo unspecified),3,6,-28*,5,9,-18
COCCN(C(=O)CSc1ncn[nH]1)c1c(N)n(Cc2ccccc2)c(=O)[nH]c1=O,57*,1,3,6,1,-2
COc1ccccc1CNc1nc(=S)[nH]c2cc(OC)c(OC)cc12,0,0,-1,x,53*,-4
CN1CCN(C(=O)C[C@@H]2CC[C@@H]3[C@H](COC[C@H](O)CN3C(=O)Nc3ccc(Cl)cc3)O2)CC1,-1,-3,-18*,2,2,11
Cc1ccc(NC(=O)CCC(=O)N/N=C/c2ccccc2O)cc1,1,-4,9,-2,-7,0
COc1cc(/C=N/NC(=O)CCN2CCN(Cc3ccccc3)CC2)cc(OC)c1OC,x,x,x,-4,-8,x
COCCOC(=O)C1=C(C)NC(=O)NC1c1ccco1 (stereo unspecified),0,14,17,11,x,-9
COc1cccc(CNC(=O)CN2c3cccc4cccc(c34)S2(=O)=O)c1,2,2,-37*,4,5,-5
